Results reported in ChEMBL document CHEMBL1811845, “Modulation of GABAA-receptors by honokiol and derivatives: subtype selectivity and structure-activity relationship” (J Med Chem, 2011).
pEC50: −log10 of the molar value.

Experiments:
[1] = Octanol-water partition coefficient, log P of the compound; format: physicochemical
[2] = molecular target: T1, GABA-A receptor; GABA-A site (alpha1/beta2 interface) (Homo sapiens) (UniProt P14867+P47870); experiment: Modulation of GABA Aalpha1beta2 receptor expressed in Xenopus laevis oocytes assessed as potentiation of GABA-induced chloride current at holding potential -70 mV at 30 uM by two-microelectrode voltage clamp technique relative to GABA; format: cell-based; settings: Oocyte
Summary of the method: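 Single-concentration screen at 30 μM on α1β2 receptors (cRNA 1:1) in Xenopus oocytes. Enhancement was (I(GABA+compound)/IGABA)−1. DMSO was matched in control and test solutions, maximum 0.3% in the bath.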

[3] = molecular target: T2, GABA-A receptor; GABA-A site (alpha1/beta2 interface) (Homo sapiens, UniProt P14867+P47870); experiment: Modulation of GABA Aalpha1beta2 receptor expressed in Xenopus laevis oocytes assessed as potentiation of GABA-induced chloride current at holding potential -70 mV by two-microelectrode voltage clamp technique; format: cell-based, Oocyte
T2 sequence (P14867 whole entry): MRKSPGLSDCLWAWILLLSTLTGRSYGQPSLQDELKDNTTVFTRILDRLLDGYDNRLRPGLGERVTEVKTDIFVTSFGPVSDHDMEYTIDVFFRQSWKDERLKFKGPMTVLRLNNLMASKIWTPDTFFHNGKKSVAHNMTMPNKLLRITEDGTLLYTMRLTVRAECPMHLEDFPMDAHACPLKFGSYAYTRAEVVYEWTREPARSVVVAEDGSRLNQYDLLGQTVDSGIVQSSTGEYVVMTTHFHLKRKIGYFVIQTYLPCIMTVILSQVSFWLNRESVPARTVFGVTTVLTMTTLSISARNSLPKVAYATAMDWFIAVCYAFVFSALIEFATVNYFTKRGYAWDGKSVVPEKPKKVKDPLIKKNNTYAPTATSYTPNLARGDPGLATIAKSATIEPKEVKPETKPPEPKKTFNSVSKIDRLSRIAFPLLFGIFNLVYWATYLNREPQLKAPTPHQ
T2 sequence (P47870 whole entry): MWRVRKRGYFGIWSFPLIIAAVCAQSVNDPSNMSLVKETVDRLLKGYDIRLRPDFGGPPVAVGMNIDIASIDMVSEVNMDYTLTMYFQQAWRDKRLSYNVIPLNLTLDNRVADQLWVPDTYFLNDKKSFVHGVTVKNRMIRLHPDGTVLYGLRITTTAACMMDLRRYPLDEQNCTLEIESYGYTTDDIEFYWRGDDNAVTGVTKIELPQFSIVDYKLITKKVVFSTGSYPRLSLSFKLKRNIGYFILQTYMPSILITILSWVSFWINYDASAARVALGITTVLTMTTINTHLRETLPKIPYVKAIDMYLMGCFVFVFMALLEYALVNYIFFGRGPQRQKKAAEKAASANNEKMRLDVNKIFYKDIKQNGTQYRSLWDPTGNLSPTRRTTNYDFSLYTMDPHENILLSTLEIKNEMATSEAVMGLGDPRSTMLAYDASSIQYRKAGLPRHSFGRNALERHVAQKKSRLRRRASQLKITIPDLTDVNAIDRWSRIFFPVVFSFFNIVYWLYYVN
Summary of the method: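 Stage V–VI Xenopus oocytes, defolliculated with 2 mg/mL collagenase, injected with α(1, 2, 3 or 5) and β2 cRNAs mixed 1:1, then kept at 18 °C in ND96 (pH 7.4). Enhancement = I(GABA+compound)/IGABA − 1. Curves were Hill-fitted for EC50. Bath DMSO was at most 0.3%, matched in controls.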

[4] = molecular target: T1, GABA-A receptor; GABA-A site (alpha1/beta2 interface) (Homo sapiens); experiment: Modulation of GABA Aalpha1beta2 receptor expressed in Xenopus laevis oocytes assessed as potentiation of GABA-induced chloride current at holding potential -70 mV by two-microelectrode voltage clamp technique relative to GABA; format: cell-based; settings: Oocyte
Summary of the method: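 Oocytes were injected with α1, α2, α3 or α5 plus β2 cRNA at a 1:1 ratio and stored at 18 °C in ND96, pH 7.4. Enhancement was (I(GABA+compound)/IGABA)−1, and concentration-response data were Hill-fitted for EC50 and nH. Matched DMSO was ≤0.3%.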

| logP ([1]; read-out: logP) | Activity [2] | pEC50 [3] | Smax [4] | logP [1] | Compound |
| --- | --- | --- | --- | --- | --- |
| 7.6 | 22% | – | – | – | C=CCc1ccc(OCCC)c(-c2ccc(OCCC)c(CC=C)c2)c1 |
| 5.99 | 1230% | 5.08 | 1340% | – | C=CCc1cc(-c2cc(CC(C)Br)ccc2O)ccc1OC (stereo unspecified) |
| 5.09 | 53% | 4.45 | 148% | – | C=CCc1cccc(-c2cccc(CC=C)c2O)c1O |
| 5.38 | 215% | 4.73 | 326% | – | C=CCc1cc(-c2ccc(OC)c(CC=C)c2)c(O)c(N(C)C)c1 |
| 6.06 | 7% | – | – | – | C=CCc1cc(-c2ccc(OC)c(CC=C)c2)c(O)c(N(CC)CC)c1 |
| 5.43 | 822% | 4.57 | 1530% | – | C=CCc1ccc(O)c(-c2ccc(OC)c(CC=C)c2)c1 [METHYLHONOKIOL] |
| 5.99 | 589% | 4.77 | 952% | – | C=CCc1ccc(O)c(-c2ccc(OC)c(CC(C)Br)c2)c1 (stereo unspecified) |
| 5.11 | 1840% | 5.03 | 2030% | – | C=CCc1cc(NC)c(O)c(-c2ccc(OC)c(CC=C)c2)c1 |
| 5.4 | 120% | 4.60 | 227% | – | C=CCc1cc(-c2ccc(OC)c(CC=C)c2)c(O)c([N+](=O)[O-])c1 |
| 5.43 | 687% | 4.27 | 2800% | – | C=CCc1ccc(O)c(-c2cc(CC=C)ccc2OC)c1 |
| 7.27 | 28% | – | – | – | C=CCc1ccc(O)c(-c2ccc(OCCCCC)c(CC=C)c2)c1 |
| 5.16 | 73% | 4.63 | 110% | – | C=CCc1cc(-c2ccc(O)c(CC=C)c2)ccc1O |
| 3.64 | 68% | 4.47 | 161% | – | COc1ccc(-c2cc(CC(C)O)ccc2O)cc1CC(C)O (stereo unspecified) |
| 4.79 | 2180% | 4.91 | 2710% | – | C=CCc1cc(N)c(O)c(-c2ccc(OC)c(CC=C)c2)c1 |
| 2.72 | 15% | 3.98 | 177% | – | COc1ccc(-c2cc(CCO)ccc2O)cc1CCO |
| 1.57 | 4% | – | – | – | COc1ccc(-c2cc(CC(O)CO)ccc2O)cc1CC(O)CO (stereo unspecified) |
| – | 1% | – | – | 9.37 | C=CCc1ccc(OCCCCC)c(-c2ccc(OCCCCC)c(CC=C)c2)c1 |
| 5.69 | 110% | 4.38 | 368% | – | C=CCc1ccc(OC)c(-c2ccc(OC)c(CC=C)c2)c1 |
| 6.37 | 14% | – | – | – | C=CCc1ccc(OCC)c(-c2ccc(OCC)c(CC=C)c2)c1 |

| Compound | logP ([1]; read-out: logP) | Activity [2] | pEC50 [3] | Smax [4] | logP [1] |
| --- | --- | --- | --- | --- | --- |
| C=CCc1ccc(OCCCCC)c(-c2ccc(O)c(CC=C)c2)c1 | 7.27 | 13% | – | – | – |
| C=CCc1ccc(OCC)c(-c2ccc(O)c(CC=C)c2)c1 | 5.77 | 1080% | 4.84 | 1400% | – |
| CCCCC=CCc1ccc(O)c(-c2ccc(OC)c(CC=CCCCC)c2)c1 (mixture of isomers) | 8.36 | -2% | 5.70 | – | – |
| C=CCc1ccc(O)c(-c2ccc(OCC)c(CC=C)c2)c1 | 5.77 | 345% | 4.22 | 865% | – |
| C=CCc1ccc(OC2CC2)c(-c2ccc(OCCC)c(CC=C)c2)c1 | 6.38 | 339% | 4.66 | 608% | – |
| C=CCc1ccc(O)c(-c2ccc(OC)c(/C=C\C)c2)c1 | 5.45 | 605% | 4.71 | 1000% | – |
| C=CCc1ccc(OCCC)c(-c2ccc(O)c(CC=C)c2)c1 | 6.38 | 93% | 4.83 | 145% | – |
| C=CCc1cc(NCC)c(O)c(-c2ccc(OC)c(CC=C)c2)c1 | 5.45 | 2140% | 5.11 | 2290% | – |
| CCCc1ccc(O)c(-c2ccc(OC)c(CCC)c2)c1 | 6.01 | 1060% | 4.90 | 1440% | – |
| C=CCc1ccc(O)c(-c2cc(CC=C)ccc2O)c1 [MAGNOLOL] | 5.16 | 357% | 4.43 | 963% | – |
